This is an account of results in ChEMBL document CHEMBL3108663, “Cembrane-type diterpenoids from the Chinese liverworts Chandonanthus hirtellus and C. birmensis” (J Nat Prod, 2014).

Holding throughout (format): functional, cell-based
Test [1] concerns A549. Kind of test: Cytotoxicity against human A549 cells after 24 hrs by MTT assay. As to conditions: A549, 24 h. In short, it runs like this: (§1)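 Cells plated 24 h before treatment, then exposed continuously to a range of compound concentrations for 24 h. MTT added and incubated 4 h at 37 °C under 5% CO2. Absorbance read at 570 nm. IC50 taken from plotted results with untreated cells set at 100%. Run at least three times; means ± SD of triplicates.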
(In general: Formazan colour is commonly taken as a measure of viable cells.)

Test [2] relates to NCI-H1299. Kind of test: Cytotoxicity against human NCI-H1299 cells after 24 hrs by MTT assay. The note with it: NCI-H1299, 24 h. In short, it runs like this:
as §1

Test [3] concerns PC-3. Kind of test: Cytotoxicity against human PC3 cells after 24 hrs by MTT assay. The note with it: PC-3, 24 h. In short, it runs like this:
as §1

Test [4] in a line: Cytotoxicity against human A172 cells after 24 hrs by MTT assay. The note with it: A 172, 24 h. The method in brief:
as §1

Test [5] deals with NCI-H292. Kind of test: Cytotoxicity against human NCI-H292 cells after 24 hrs by MTT assay. The note with it: NCI-H292, 24 h. In short, it runs like this: as §1
Test [6] relates to DU-145. Kind of test: Cytotoxicity against human DU145 cells after 24 hrs by MTT assay. The note with it: DU-145, 24 h. In short, it runs like this: as §1
Test [7] in a line: Cytotoxicity against rat PC12 cells after 24 hrs by MTT assay. The note with it: PC-12, 24 h. In short, it runs like this:
as §1

By IC50 is commonly meant the midpoint of a concentration-inhibition curve. Read a low IC50 as higher potency. For the molecule `CC(C)[C@H]1CC[C@]2(C)C[C@]3(O)C(=CC(=O)[C@H]3C)[C@@H](C)CC[C@@H]12` [ANADENSIN], the IC50 in test [1] was more than 50 µM; in test [2], 34.7 µM; in test [3], more than 50 µM; in test [4], more than 50 µM; in test [5], more than 50 µM; in test [6], more than 50 µM. Also, the IC50 in test [7] was determined as 31.1 µM.
For the molecule `CC(=O)O[C@@]1(C)C/C=C2\O[C@H](C[C@@H]2C)C[C@]2(C)O[C@H]2C(=O)C(=C(C)C)CC1`, the IC50 in test [1] was more than 50 µM; in test [2], 28.3 µM; in test [3] it was more than 50 µM; in test [4] it was more than 50 µM; in test [5], more than 50 µM; in test [6], more than 50 µM. For the same molecule, inhibition in test [7] was half-maximal at 41.1 µM (IC50).
`CC(C)=C1CC[C@]2(C)CC[C@]3(O[C@H](C[C@H]3C)C[C@]3(C)O[C@H]3C1=O)O2`: the IC50 in test [1] was more than 50 µM; in test [2], more than 50 µM; in test [3], more than 50 µM; in test [4] it was more than 50 µM; in test [5], 48.1 µM; in test [6], more than 50 µM. This molecule came in with an IC50 in test [7] of more than 50 µM.
With `CC(=O)O[C@]1(C)CCC(=C(C)C)C(=O)[C@@H]2O[C@@]2(C)C[C@H]2C[C@H](C)[C@@](O)(CC1)O2`, the IC50 in test [1] was more than 50 µM; in test [2] it was 23.5 µM; in test [3], more than 50 µM; in test [4], more than 50 µM; in test [5], more than 50 µM; in test [6], more than 50 µM. This molecule returned an IC50 in test [7] of 37.1 µM.
As to `CC(=O)O[C@@]1(C)CCC(=O)/C(C)=C/CC[C@]2(C)O[C@H]2C(=O)C(=C(C)C)CC1`, the IC50 in test [1] was more than 50 µM; in test [2], 40.3 µM; in test [3], more than 50 µM; in test [4] it was 37.3 µM; in test [5], 48.7 µM; in test [6], more than 50 µM. The same molecule yielded an IC50 in test [7] of 40.6 µM.
Turning to `CC(=O)O[C@@]1(C)CCC(=O)[C@H](C)CCC[C@]2(C)O[C@H]2C(=O)C(=C(C)C)CC1`, the IC50 in test [1] was more than 50 µM; in test [2], 19.5 µM; in test [3] it was 44.9 µM; in test [4], 31.9 µM; in test [5], 38.9 µM; in test [6], more than 50 µM. This molecule yielded an IC50 in test [7] of 43.8 µM.
`CC(=O)O[C@@]1(C)CCC(=O)[C@@H](C)CCC[C@]2(C)O[C@H]2C(=O)C(=C(C)C)CC1`: the IC50 in test [1] was 31.1 µM; in test [2] it was 17.2 µM; in test [3], 24.3 µM; in test [4], 23.1 µM; in test [5] it was 21.4 µM; in test [6], 43.7 µM. In addition, in test [7], the IC50 was determined as 24.5 µM.
With `CC(=O)O[C@@]1(C)CCC/C(C)=C/CC[C@@]2(C)O[C@@H]2C(=O)C(=C(C)C)CC1`, the IC50 in test [1] is more than 50 µM; in test [2], 41.6 µM; in test [3], more than 50 µM; in test [4] it was more than 50 µM; in test [5] it was more than 50 µM; in test [6], more than 50 µM. Further, the midpoint of inhibition in test [7], the IC50, lay at 47.1 µM.
`CC(C)=C1CC[C@]2(C)CC[C@]3(O[C@H](C[C@@H]3C)C[C@]3(C)O[C@H]3C1=O)O2`: the IC50 in test [1], in test [2], in test [3], in test [4], in test [5] and in test [6] was more than 50 µM in each case. Moreover, in test [7], the midpoint of inhibition, the IC50, lay at 36.4 µM.
Regarding `CC(=O)O[C@]1(C)CCC(=C(C)C)C(=O)[C@@H]2O[C@@]2(C)CC/C=C(\C)[C@H](O)CC1`, the IC50 in test [1] was 21.5 µM; in test [2], 20.9 µM; in test [3], more than 50 µM; in test [4], more than 50 µM; in test [5], more than 50 µM; in test [6] it was more than 50 µM. The same molecule yielded an IC50 in test [7] of 30.2 µM.
As to `CC(=O)O[C@H]1C[C@]2(C)O[C@H]2CC/C(C)=C/[C@@H](OC(C)=O)[C@]2(C)[C@@H]1[C@H]([C@]1(C)CO1)C[C@@H]2OC(C)=O`, the IC50 in test [1], in test [2], in test [3], in test [4], in test [5] and in test [6] was more than 50 µM each time. The IC50 in test [7] is more than 50 µM.
